For 3 compounds, Activity results are on record in ChEMBL document CHEMBL3352597, “Heck products of parthenolide and melampomagnolide-B as anticancer modulators that modify cell cycle progression” (Eur J Med Chem, 2014).

The assay concerns Oocyte. The assay is described as follows: Induction of immature stage VI Xenopus oocyte maturation assessed as stimulation of progesterone-mediated maturation measured as germinal vesicle (nuclear) breakdown at 100 uM after overnight incubation. It counts as functional, cell-based. The gist of the method:
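Oocytes (20 per well) pre-treated overnight with compound (100 μM final, DMSO) or DMSO vehicle, then stimulated with 2 μg/ml progesterone. GVBD (animal-pole white spot) scored at the time 50% of DMSO controls reach GVBD. Rate relative to control: 1.0 means no difference, above 1.0 acceleration, below 1.0 delay, 0.0 no maturation. Differences over 20% followed up.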

Calls of active or inactive are those of the source. The rule behind the calls is not given here.

In the case of `C[C@@]12CC/C=C(/CO)CC[C@@H]3/C(=C\c4ccc(N)cc4)C(=O)O[C@@H]3[C@@H]1O2`, the outcome was Active.

With `C[C@@]12CC/C=C(/CO)CC[C@@H]3/C(=C\c4cccc(C(F)(F)F)c4)C(=O)O[C@@H]3[C@@H]1O2`, the result was Active. In the case of `C[C@@]12CC/C=C(/CO)CC[C@@H]3/C(=C\c4ncc[nH]4)C(=O)O[C@@H]3[C@@H]1O2` it was “Active”.
